Screening results: PubChem, Sanford-Burnham Center for Chemical Genomics
SUMO1-SIM PPI – modulators of SUMO1 protein-protein interactions, primary screen, biochemical, uHTS | Small ubiquitin-related modifier 1 (Homo sapiens), P63165 | SUMO1 binding to a labelled peptide, TR-FRET, 1 h | inhibition, % at 20 µM | hit rate 0.33% among 360,000 | AID 602429, 2012; in the data active = inhibition above about 37%
LMPTP inh – LMPTP phosphatase inhibitors, primary screen, biochemical, fluorescence intensity, uHTS; recombinant LMPTP-A, OMFP fluorogenic substrate; hit rate 0.22% among 360,000; inhibition, % at 20 µM;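 active = compounds that cut the enzyme signal by at least half of the control window in the single-dose screen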;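 note: plate controls were DMSO wells with enzyme plus substrate for no effect and substrate without enzyme for full effect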
Target sequence (P24666 whole entry, looked up): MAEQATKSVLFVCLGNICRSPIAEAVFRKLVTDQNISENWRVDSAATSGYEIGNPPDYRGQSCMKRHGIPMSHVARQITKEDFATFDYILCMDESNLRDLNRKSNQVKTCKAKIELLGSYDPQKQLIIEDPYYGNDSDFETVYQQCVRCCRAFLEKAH
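Material: LMPTP-A; amount: 0.625 nM enzyme; doses: single 20 µM dose; times: reaction 50 min, room temperature, dark; technique: fluorescence intensity of OMFP turnover product; benchmarks: no-enzyme and uninhibited controls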
Scp1 inh – Scp-1 phosphatase inhibitors, primary screen, biochemical, colorimetric, uHTS. Carboxy-terminal domain RNA polymerase II polypeptide A small phosphatase 1 (Homo …. AID 493091, 2011. hit rate 0.88% among 340,000. inhibition, % at 20 µM. Recombinant Scp1, phosphopeptide, malachite green phosphate absorbance;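 active = inhibition above about 50% at 20 µM, limit read from the data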;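 note: plate controls were DMSO wells with enzyme for no effect and wells lacking enzyme for full effect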
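Test system: SCP-1 catalytic domain; Buffer or medium: Acidic Tris acetate buffer with magnesium and detergent; Also added: Phosphorylated 17-residue peptide substrate; Compound: single 20 µM dose, 1% DMSO; Schedule: enzyme reaction 45 min at room temperature, colour 5 min, stabilisation 30 min; Signal: Phosphate-binding colour reagent, absorbance read at 630 nm.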
FAS TE block – FAS thioesterase domain inhibitors, primary screen, biochemical, fluorescence intensity, uHTS | recombinant FAS-TE, OMFH fluorogenic substrate, fluorescence endpoint | Fatty acid synthase (Homo sapiens), P49327 | hit rate 0.67% among 360,000 | AID 602261, 2012 | inhibition, % at 15 µM;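 active = compounds whose normalised, plate-corrected inhibition of enzyme fluorescence in the single-dose primary screen is 50% or more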;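 note: 0% = DMSO with enzyme and 100% = substrate without enzyme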
STEP inh – STEP phosphatase inhibitors, primary screen, biochemical, fluorescence intensity, uHTS | Tyrosine-protein phosphatase non-receptor type 5 (Homo sapiens), P54829 | recombinant STEP, OMFP fluorogenic substrate | inhibition, % at 20 µM | hit rate 0.25% among 360,000;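 active = inhibition at 20 µM, scaled per plate between control wells, above about 37%, limit read from the data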;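 note: 0% = DMSO with enzyme and substrate and 100% = substrate only without enzyme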
Target sequence (P54829 whole entry, looked up): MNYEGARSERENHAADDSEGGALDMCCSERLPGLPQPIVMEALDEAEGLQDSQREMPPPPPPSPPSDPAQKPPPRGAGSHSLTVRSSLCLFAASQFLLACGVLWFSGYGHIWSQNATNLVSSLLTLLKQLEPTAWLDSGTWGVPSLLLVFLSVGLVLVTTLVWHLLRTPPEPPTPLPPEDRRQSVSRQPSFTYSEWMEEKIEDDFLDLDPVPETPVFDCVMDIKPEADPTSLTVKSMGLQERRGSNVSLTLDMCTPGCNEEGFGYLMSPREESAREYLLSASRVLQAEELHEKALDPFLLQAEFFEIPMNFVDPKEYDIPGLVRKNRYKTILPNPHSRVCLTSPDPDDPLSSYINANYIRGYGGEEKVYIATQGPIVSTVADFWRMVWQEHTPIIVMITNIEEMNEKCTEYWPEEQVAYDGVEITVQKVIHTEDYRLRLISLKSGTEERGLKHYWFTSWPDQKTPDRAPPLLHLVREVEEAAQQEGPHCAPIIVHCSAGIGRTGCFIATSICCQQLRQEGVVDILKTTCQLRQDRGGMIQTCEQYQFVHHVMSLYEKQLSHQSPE
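System: STEP phosphatase, cell-free reaction; Buffer or medium: Bis-Tris pH 6.0 buffer with DTT, detergent; Incubation: 20 min at room temperature, dark; Measured by: fluorescence, 480/540 nm.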
Scp-1 conf – Scp-1 phosphatase inhibitors, retest, confirmation, biochemical, colorimetric, single concentration. shares compounds with Scp1 inh. recombinant SCP-1 catalytic domain, phosphate release, malachite green absorbance. inhibition, % at 20 µM. hit rate 61% among 2,500. AID 540281, 2011;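 note: plate controls were DMSO with enzyme for no effect and buffer wells lacking enzyme for full effect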
Scp-1 MG ctr – colorimetric readout interference by compounds, confirmation, artefact control for Scp-1 inhibitor project, biochemical, single concentration | shares compounds with Scp1 inh | Colorimetric interference counterscreen, malachite green absorbance 630 nm | apparent inhibition (interference), % at 20 µM | 2,500 tested, under 10 active | AID 540313, 2011;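 note: compounds added after enzyme reaction finished so only phosphate colour detection is probed; plate controls were DMSO wells with completed Scp-1 reaction for no effect and substrate wells lacking enzyme for full effect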
Scp1 DSF – Scp-1 binding by thermal shift, confirmation, orthogonal assay for Scp-1 inhibitor project, biophysical, differential scanning fluorimetry; shares compounds with Scp1 inh; Recombinant SCP1, Sypro Orange thermal shift Tm; hit rate 25% among 1,500; thermal shift relative to vanadate control, % at 40 µM;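 active = substances whose mean melting-temperature shift, as a percentage of the reference inhibitor's shift, reaches about 5.3%, limit read from the data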;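 note: 0% = Tm of DMSO wells and 100% = Tm with sodium orthovanadate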
* hit, by the source's call; . = not tested or not shown. The list is not random: actives were taken first. Their share in the collection is about 1.9%.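 Rule for the calls, unless noted: active = inhibition of at least 30% at 20 µM; inactive = the rest.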

SMILES | SUMO1-SIM PPI | LMPTP inh | Scp1 inh | FAS TE block | STEP inh | Scp-1 conf | Scp-1 MG ctr | Scp1 DSF
CCc1nc2ccc(C(=O)NCc3ccc(OC)cc3)cn2c1N(CC)CCOC | 1 | -1 | . | -5 | -2 | . | . | .
O=C(CSc1nc2ccccc2c(=O)n1-c1ccccc1)NCC1CCCO1 (configuration not stated) | 1 | -2 | 92* | -4 | -2 | -4 | -12 | .
O=C(NCc1ccc(F)cc1)c1cc(C2CCCCN2C(=O)CCc2ccccc2)on1 (configuration not stated) | 5 | 2 | . | 13 | 1 | . | . | .
COc1ccc2nc3cccc(OC)c3nc2c1 | 22 | 3 | -1 | -5 | 1 | . | . | .
Cc1ccc(/C=C/C(=O)NCc2ccccn2)o1 | -2 | 1 | 72* | -13 | 0 | 59* | -13 | 3
CC(NCc1ccc2c(c1)OCO2)C(=O)NC1CCCCC1 (configuration not stated) | -2 | -2 | -8 | -4 | 2 | . | . | .
CC(NC(=O)/C(C#N)=C/c1ccc(OCC(=O)O)cc1)c1ccccc1 (configuration not stated) | -8 | -1 | 98* | -6 | 3 | 40* | -2 | 1
COC(=O)[C@]12CCCCC=C1N(CCC1=CCCCC1)C(=O)[C@H](CC(=O)NCc1cccc3ccccc13)C2 | 7 | 6 | . | 19 | . | . | . | .
CCC(=O)Nc1cccc(C2=NOC3(C2)C[C@@H](C(N)=O)N(C(=O)c2ccccc2C(=O)c2ccccc2)C3)c1 (some centres not stated) | 1 | 0 | 0 | -7 | 0 | . | . | .
COC(=O)[C@H](CC(C)C)N1Cc2cc(OC)cc(OC)c2-c2ccccc2S1(=O)=O | 14 | 0 | 98* | 11 | 0 | 50* | -26 | -4
Cc1nc2c(c(=O)n1CCC1=CCCCC1)c1nc3ccccc3nc1n2/N=C/c1ccco1 | 26 | 32 | 58* | 16 | 4 | 41* | -9 | 6.1*
COCCN1C[C@@H](CO)O[C@@H](n2cnc3c(N4CCN(CCO)CC4)ncnc32)C1 | -1 | 3 | . | -11 | -2 | . | . | .
O=C(O)c1ccc(N2C(=O)c3cccnc3C2=O)cc1 | -4 | 0 | -3 | -2 | 0 | . | . | .
Cn1nc(-c2ccc(C(=O)Nc3ccc(F)cc3)cc2)c2ccccc2c1=O | 4 | 3 | 60* | 9 | 12 | 42* | -16 | -11
COCCCn1c(=O)c2ccccc2n(CC(=O)NC2CCCCC2)c1=O | 4 | -2 | -6 | -3 | -3 | . | . | .
Cn1c(NN)nc2c1c(=O)n(Cc1ccccc1)c(=O)n2C | -2 | 8 | 68* | -4 | 8 | 62* | 5 | 9.4*
C[C@@H]1CN([C@@H](C)CO)C(=O)c2cc(NS(C)(=O)=O)ccc2O[C@@H]1CN(C)Cc1ccc(C(F)(F)F)cc1 | -5 | 0 | 58* | -5 | -5 | 15 | -2 | .
C=C(CCO)C1=CCN(S(=O)C(C)(C)C)[C@@H]1CCO (some centres not stated) | -1 | -1 | 8 | -12 | -2 | . | . | .
CCOc1ccc(NC(=O)CN(C)C(=O)c2ccc(N3CCCC3)c([N+](=O)[O-])c2)cc1OCC | -23 | 1 | 53* | 0 | 3 | -18 | -18 | .
O=C1c2cccnc2C(Nc2ccc(F)c(Cl)c2)N1Cc1cccs1 (configuration not stated) | -1 | -2 | -9 | 5 | 5 | . | . | .
Cc1cc2c(NC(=O)CC(C)(C)CC(=O)O)cccc2nn1 | -1 | 1 | 52* | -7 | 4 | -8 | -11 | .
C=C(C)C(=O)Nc1cccc(C2=NOC3(C2)C[C@H](C(N)=O)N(C(=O)c2ccccc2)C3)c1 (some centres not stated) | 36 | 1 | 88* | -10 | 0 | 65* | 1 | 4
CC(C)(C)c1ccc(C(=O)NCc2nnc(SCC(=O)NC3CCCCC3)o2)cc1 | 3 | 0 | -10 | 41 | 1 | . | . | .
CCCCCn1nnnc1C1(C)CCC(=O)N1Cc1ccco1 (configuration not stated) | 4 | -1 | . | . | . | . | . | .
CC(=O)c1c(C)n(C)c2ccc(OC(=O)c3ccc([N+](=O)[O-])cc3)cc12 | -7 | 0 | 59* | 0 | 0 | -10 | -15 | .
SMILES | SUMO1-SIM PPI | LMPTP inh | Scp1 inh | FAS TE block | STEP inh | Scp-1 conf | Scp-1 MG ctr | Scp1 DSF
CC(C)C[C@H]1CN(CCCC[C@@H]2CNC(=O)C(=O)N2CC2CCCCC2)C(=O)C(=O)N1CC1CCCCC1 | 1 | 0 | . | 18 | . | . | . | .
CCC(=O)Nc1cc(C(=O)O)ccc1S(=O)(=O)c1ccc(C)cc1 | 7 | -1 | 67* | -8 | 9 | 57* | -5 | 4
Cc1ccccc1-c1csc(C(C)(O)c2ccc(F)c(F)c2)n1 (configuration not stated) | 2 | 2 | . | 17 | -4 | . | . | .
Cc1cc(C)c2c(N)c(C(=O)c3ccc(Cl)c(Cl)c3)sc2n1 | -5 | 62* | 80* | 3 | 19 | 10 | -8 | .
Cc1ccccc1S(=O)(=O)NC(=O)C1(C)CCN1C(=O)COc1ccc(Cl)cc1 (configuration not stated) | 4 | -3 | . | -7 | 1 | . | . | .
O=C(Nc1ccccc1)c1ccc2nc(-c3ccco3)c(-c3ccco3)nc2c1 | 33 | 42 | 71* | 17 | 4 | 15 | -15 | .
CCOC(=O)c1cc(C#N)c(SCC(=O)c2cc(C#N)c(SC)nc2C)[nH]c1=O | 14 | 2 | 89* | 3 | 6 | 23 | -12 | .
COc1ccc(NC(=O)CN(C)S(=O)(=O)c2ccc3c(c2)n(C)c(=O)c(=O)n3C)cc1 | -5 | -1 | -3 | 1 | -2 | . | . | .
O=C(Oc1ccccc1C(=O)N1CCOCC1)c1ccc(F)cc1 | 4 | 2 | 97* | 0 | 2 | 0 | -5 | .
Cc1cccc(Nc2ncc3c(n2)CC(c2ccco2)CC3=O)c1 (configuration not stated) | -7 | 59* | 86* | 9 | 1 | -15 | -11 | .
